Variants at the floor of the assay were thinned out.
B1: tRNA (parent)
chain: GUUCCGUUGGCGUAAUGGUAACGCGUCUCCCUCCUAAGGAGAAGACUGCGGGUUCGAGUCCCGUACGGAACG

Variants of: B1
Assay: yeast fitness relative to wild type (ratio to wild type); higher = fitter; tRNA-Arg(CCU), competitive growth, 37 C, YPD
Procedure, shortened: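 A pool of Saccharomyces cerevisiae strains, each with a tRNA-Arg(CCU) gene variant at the native genomic locus, was competed in YPD at 37°C for 24 hours across six parallel replicates. The variants had been chemically synthesised at a 3% per-site mutation rate over 69 sites, and gene amplicons before and after competition were read by 100-nucleotide paired-end sequencing. Darwinian fitness relative to wild type rested on changes in genotype frequencies. Genotypes required ≥ 100 starting reads, and estimates < 0.5 were set to 0.5.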

| Variant | yeast fitness |
| --- | --- |
| C11U C34A A36C G68C | ≤ 0.5 |
| C11U C34G | 0.591 |
| C11U C34G A37U | ≤ 0.5 |
| C11U C34G A42C | ≤ 0.5 |
| C11U C34G C55G U59C C60U G67U | ≤ 0.5 |
| C11U C34G G50C | 0.576 |
| C11U C34U G38A G44C | 0.541 |
| C11U C34U G41A | ≤ 0.5 |
| C11U C34U G48A | ≤ 0.5 |
| C11U C46G | 0.986 |
| C11U C46G C49U | 0.825 |
| C11U C46G G51A | 0.571 |
| C11U C46U U59C | 0.767 |
| C11U C49G | 0.892 |
| C11U C49G A57G | ≤ 0.5 |
| C11U C49U A65G | 0.76 |
| C11U C49U A70C | 0.672 |
| C11U C49U C61G A65C | 0.534 |
| C11U C55A C62U | ≤ 0.5 |
| C11U C55A G58C | ≤ 0.5 |
| C11U C55A U64C | ≤ 0.5 |

| Variant | yeast fitness |
| --- | --- |
| C11U C55G G63C G67C | ≤ 0.5 |
| C11U C60G | 0.607 |
| C11U C60U C62G | 0.588 |
| C11U C60U C62U | ≤ 0.5 |
| C11U C61A | 0.869 |
| C11U C61G | 0.638 |
| C11U C62G G63A | 0.529 |
| C11U C62U A70G | 0.753 |
| C11U C66A | 0.65 |
| C11U C66G | 0.745 |
| C11U G12A | 0.998 |
| C11U G12A A14G U53C | ≤ 0.5 |
| C11U G12A C24U C34G | ≤ 0.5 |
| C11U G12A C27U G52A C62U | ≤ 0.5 |
| C11U G12A C31U U53C A65C | ≤ 0.5 |
| C11U G12A C31U U53C A69U | ≤ 0.5 |
| C11U G12A C31U U53C G63A A65C | ≤ 0.5 |
| C11U G12A G18C U47C G68C | ≤ 0.5 |
| C11U G12A G44C C46U | 0.575 |
| C11U G12C U26C A40U A57U | 0.612 |
| C11U G17A | 0.961 |

| Variant | yeast fitness |
| --- | --- |
| C11U G17A G48A G51C C60A U64C | 0.623 |
| C11U G17A U35A G38A C61G | ≤ 0.5 |
| C11U G17C A20C | ≤ 0.5 |
| C11U G17C C30A C33G C61U | 0.581 |
| C11U G17U C27U C31A U35C C55G C66U A70C | ≤ 0.5 |
| C11U G18A A36U G48C | ≤ 0.5 |
| C11U G18A A37G | ≤ 0.5 |
| C11U G18A C62A A70C | ≤ 0.5 |
| C11U G18A G23C C34U U59A A70C | ≤ 0.5 |
| C11U G18A G41C | ≤ 0.5 |
| C11U G18C A43C G52A | ≤ 0.5 |
| C11U G18C C24G C46A | 0.537 |
| C11U G18C C29A G67C | ≤ 0.5 |
| C11U G18C C31A | ≤ 0.5 |
| C11U G18C C33G G44A C46G C66U | 0.606 |
| C11U G23A | 0.952 |
| C11U G23A C33G A69C | ≤ 0.5 |
| C11U G23C C31G C60G A65U | ≤ 0.5 |
| C11U G23C G58A A70U | 0.541 |
| C11U G25A | 0.867 |
| C11U G25A C29U G67A A70U | ≤ 0.5 |

| Variant | yeast fitness |
| --- | --- |
| C11U G25A C62G | 0.569 |
| C11U G25A C62U A70C | 0.67 |
| C11U G25C A36U | 0.547 |
| C11U G25C A40U C49G G63C | ≤ 0.5 |
| C11U G25C A40U C49U | ≤ 0.5 |
| C11U G25C C29G A43G C49G | 0.546 |
| C11U G25C C31U | 0.679 |
| C11U G38A A40U G52C | 0.568 |
| C11U G38C | 0.715 |
| C11U G38C G48A | 0.57 |
| C11U G39A A40U | 0.673 |
| C11U G39C | 0.68 |
| C11U G39C C46U | 0.756 |
| C11U G39C C62U G63C | ≤ 0.5 |
| C11U G41A G58A | 0.768 |
| C11U G44A | 1.03 |
| C11U G44A C62U | 0.762 |
| C11U G44C | 0.974 |
| C11U G48A G51C C60A U64C | 0.887 |
| C11U G48A G51C C61A A65C | ≤ 0.5 |
